Laboratory results published in ChEMBL document CHEMBL1649552 (2009).
Values after ≈ are worked out from the molar mass of the structure shown.

Columns and labels:
Assay type in all cases: functional
[1] = tested on: Staphylococcus epidermidis; assay: Antibacterial activity against methicillin-resistant Staphylococcus epidermidis by CLSI M100-S17 method
Escherichia coli [2] = assay: Antibacterial activity against Escherichia coli by CLSI M100-S17 method
Streptococcus pneumoniae = assay: Antibacterial activity against Streptococcus pneumoniae by CLSI M100-S17 method
Escherichia coli [3] = assay: Antibacterial activity against acrAB-deficient Escherichia coli AG100a
Pseudomonas aeruginosa [4] = assay: Antibacterial activity against Pseudomonas aeruginosa by CLSI M100-S17 method
Streptococcus agalactiae = assay: Antibacterial activity against Streptococcus agalactiae by CLSI M100-S17 method
Staphylococcus aureus [5] = assay: Antibacterial activity against methicillin-resistant Staphylococcus aureus by CLSI M100-S17 method
Staphylococcus aureus [6] = assay: Antibacterial activity against methicillin-susceptible Staphylococcus aureus by CLSI M100-S17 method
Enterococcus faecium = assay: Antibacterial activity against Enterococcus faecium by CLSI M100-S17 method
Escherichia coli [7] = assay: Antibacterial activity against Escherichia coli AG100
Moraxella catarrhalis [8] = assay: Antibacterial activity against Moraxella catarrhalis by CLSI M100-S17 method
Acinetobacter baumannii [9] = assay: Antibacterial activity against Acinetobacter baumannii by CLSI M100-S17 method
Klebsiella pneumoniae [10] = assay: Antibacterial activity against Klebsiella pneumoniae by CLSI M100-S17 method
Streptococcus pyogenes = assay: Antibacterial activity against Streptococcus pyogenes by CLSI M100-S17 method
[11] = tested on: Stenotrophomonas maltophilia; assay: Antibacterial activity against Stenotrophomonas maltophilia by CLSI M100-S17 method
Proteus mirabilis [12] = assay: Antibacterial activity against Proteus mirabilis by CLSI M100-S17 method
Enterococcus faecalis = assay: Antibacterial activity against Enterococcus faecalis by CLSI M100-S17 method
Klebsiella oxytoca [13] = assay: Antibacterial activity against Klebsiella oxytoca by CLSI M100-S17 method
Serratia marcescens [14] = assay: Antibacterial activity against Serratia marcescens by CLSI M100-S17 method
[15] = tested on: Staphylococcus epidermidis; assay: Antibacterial activity against methicillin-susceptible Staphylococcus epidermidis by CLSI M100-S17 method
Staphylococcus aureus [16] = assay: Antibacterial activity against Staphylococcus aureus ATCC 29213 by CLSI M100-S17 method; conditions: ATCC29213
Outline: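 Reference strain S. aureus ATCC 29213 was tested by CLSI broth microdilution in frozen in-house panels. Compound was dissolved and diluted in DMSO over doubling dilutions of 0.008 to 4 μg/ml.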

Enterobacter cloacae [17] = assay: Antibacterial activity against Enterobacter cloacae by CLSI M100-S17 method
Klebsiella pneumoniae [18] = assay: Antibacterial activity against Klebsiella pneumoniae by CLSI M100-S17 method in presence of Tazobactam
Outline: (§1)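 CLSI broth microdilution on clinical isolates, using frozen in-house-prepared panels of test and comparator agents. MICs were read after 20 to 24 h incubation at 35°C in ambient air. Susceptible/intermediate categories were assigned by CLSI M100-S17 guidelines.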

Acinetobacter baumannii [19] = assay: Antibacterial activity against Acinetobacter baumannii by CLSI M100-S17 method in presence of Tazobactam; outline: as §1
Klebsiella oxytoca [20] = assay: Antibacterial activity against Klebsiella oxytoca assessed as intermediate isolates by CLSI M100-S17 method in presence of Tazobactam; outline: as §1
Pseudomonas aeruginosa [21] = assay: Antibacterial activity against Pseudomonas aeruginosa assessed as intermediate isolates by CLSI M100-S17 method in presence of Tazobactam; outline: as §1
Klebsiella oxytoca [22] = assay: Antibacterial activity against Klebsiella oxytoca assessed as resistant isolates by CLSI M100-S17 method in presence of Tazobactam
Outline: (§2)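 Clinical isolates were tested by CLSI broth microdilution in frozen, in-house-prepared 96-well panels of the test agent and comparator agents. MICs were read and classed as susceptible, intermediate or resistant using CLSI M100-S17 breakpoints. The value is the share of isolates in each category.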

Enterobacter cloacae [23] = assay: Antibacterial activity against Enterobacter cloacae assessed as intermediate isolates by CLSI M100-S17 method in presence of Tazobactam; outline: as §1
Moraxella catarrhalis [24] = assay: Antibacterial activity against Moraxella catarrhalis by CLSI M100-S17 method in presence of Tazobactam; outline: as §1
Escherichia coli [25] = assay: Antibacterial activity against Escherichia coli assessed as intermediate isolates by CLSI M100-S17 method in presence of Tazobactam; outline: as §1
[26] = tested on: Stenotrophomonas maltophilia; assay: Antibacterial activity against Stenotrophomonas maltophilia by CLSI M100-S17 method in presence of Tazobactam; outline: as §1
Escherichia coli [27] = assay: Antibacterial activity against Escherichia coli assessed as resistant isolates by CLSI M100-S17 method in presence of Tazobactam; outline: as §2
Klebsiella pneumoniae [28] = assay: Antibacterial activity against Klebsiella pneumoniae assessed as intermediate isolates by CLSI M100-S17 method in presence of Tazobactam; outline: as §1
Pseudomonas aeruginosa [29] = assay: Antibacterial activity against Pseudomonas aeruginosa assessed as resistant isolates by CLSI M100-S17 method in presence of Tazobactam; outline: as §2
Proteus mirabilis [30] = assay: Antibacterial activity against Proteus mirabilis assessed as intermediate isolates by CLSI M100-S17 method in presence of Tazobactam; outline: as §2
Escherichia coli [31] = assay: Antibacterial activity against Escherichia coli assessed as susceptible isolates by CLSI M100-S17 method in presence of Tazobactam; outline: as §1
Proteus mirabilis [32] = assay: Antibacterial activity against Proteus mirabilis by CLSI M100-S17 method in presence of Tazobactam; outline: as §1
Enterobacter cloacae [33] = assay: Antibacterial activity against Enterobacter cloacae assessed as susceptible isolates by CLSI M100-S17 method in presence of Tazobactam; outline: as §1
Enterobacter cloacae [34] = assay: Antibacterial activity against Enterobacter cloacae by CLSI M100-S17 method in presence of Tazobactam; outline: as §1
Klebsiella oxytoca [35] = assay: Antibacterial activity against Klebsiella oxytoca by CLSI M100-S17 method in presence of Tazobactam; outline: as §1
Serratia marcescens [36] = assay: Antibacterial activity against Serratia marcescens assessed as resistant isolates by CLSI M100-S17 method in presence of Tazobactam; outline: as §2
Acinetobacter baumannii [37] = assay: Antibacterial activity against Acinetobacter baumannii assessed as intermediate isolates by CLSI M100-S17 method in presence of Tazobactam; outline: as §2
Klebsiella oxytoca [38] = assay: Antibacterial activity against Klebsiella oxytoca assessed as susceptible isolates by CLSI M100-S17 method in presence of Tazobactam; outline: as §1
Pseudomonas aeruginosa [39] = assay: Antibacterial activity against Pseudomonas aeruginosa by CLSI M100-S17 method in presence of Tazobactam; outline: as §1
Klebsiella pneumoniae [40] = assay: Antibacterial activity against Klebsiella pneumoniae assessed as resistant isolates by CLSI M100-S17 method in presence of Tazobactam; outline: as §2
Serratia marcescens [41] = assay: Antibacterial activity against Serratia marcescens assessed as susceptible isolates by CLSI M100-S17 method in presence of Tazobactam; outline: as §1
Serratia marcescens [42] = assay: Antibacterial activity against Serratia marcescens by CLSI M100-S17 method in presence of Tazobactam; outline: as §1
Escherichia coli [43] = assay: Antibacterial activity against Escherichia coli by CLSI M100-S17 method in presence of Tazobactam; outline: as §1
Acinetobacter baumannii [44] = assay: Antibacterial activity against Acinetobacter baumannii assessed as susceptible isolates by CLSI M100-S17 method in presence of Tazobactam; outline: as §1
Enterobacter cloacae [45] = assay: Antibacterial activity against Enterobacter cloacae assessed as resistant isolates by CLSI M100-S17 method in presence of Tazobactam; outline: as §2
Pseudomonas aeruginosa [46] = assay: Antibacterial activity against Pseudomonas aeruginosa assessed as susceptible isolates by CLSI M100-S17 method in presence of Tazobactam; outline: as §1
Klebsiella pneumoniae [47] = assay: Antibacterial activity against Klebsiella pneumoniae assessed as susceptible isolates by CLSI M100-S17 method in presence of Tazobactam; outline: as §1
Serratia marcescens [48] = assay: Antibacterial activity against Serratia marcescens assessed as intermediate isolates by CLSI M100-S17 method in presence of Tazobactam; outline: as §1
Proteus mirabilis [49] = assay: Antibacterial activity against Proteus mirabilis assessed as susceptible isolates by CLSI M100-S17 method in presence of Tazobactam; outline: as §1

Molecule `Cc1c(CN(C)C(=O)/C=C/c2cnc3c(c2)CCC(=O)N3)oc2ccccc12` [AFN-1252] has an MIC [1] of 0.008 µg/mL (≈ 0.0213 µM), an MIC90 [1] of at most 0.008 µg/mL and an MIC50 (Escherichia coli [2]) of 4 µg/mL (≈ 10.7 µM). The MIC90 (Escherichia coli [2]) was over 4 µg/mL, the MIC50 (Streptococcus pneumoniae) was over 4 µg/mL and the MIC90 (Streptococcus pneumoniae) was over 4 µg/mL. For the same molecule, the MIC (Escherichia coli [3]) was 0.016 µg/mL (≈ 0.0426 µM), the MIC (Pseudomonas aeruginosa [4]) was over 4 µg/mL and the MIC50 (Pseudomonas aeruginosa [4]) was over 4 µg/mL. It also gave an MIC90 (Pseudomonas aeruginosa [4]) of over 4 µg/mL, an MIC (Streptococcus agalactiae) of over 4 µg/mL and an MIC50 (Streptococcus agalactiae) of over 4 µg/mL. The MIC90 (Streptococcus agalactiae) was over 4 µg/mL, the MIC (Staphylococcus aureus [5]) was 0.008 µg/mL (≈ 0.0213 µM) and the MIC50 (Staphylococcus aureus [6]) was at most 0.008 µg/mL. The MIC90 (Staphylococcus aureus [6]) was at most 0.008 µg/mL, the MIC50 (Enterococcus faecium) was over 4 µg/mL and the MIC90 (Enterococcus faecium) was over 4 µg/mL. The MIC (Escherichia coli [7]) was over 32 µg/mL, the MIC50 (Moraxella catarrhalis [8]) was over 4 µg/mL and the MIC90 (Moraxella catarrhalis [8]) was over 4 µg/mL. It also gave an MIC (Acinetobacter baumannii [9]) of over 4 µg/mL, an MIC50 (Acinetobacter baumannii [9]) of over 4 µg/mL and an MIC90 (Acinetobacter baumannii [9]) of over 4 µg/mL. The MIC50 (Klebsiella pneumoniae [10]) was over 4 µg/mL, the MIC90 (Klebsiella pneumoniae [10]) was over 4 µg/mL and the MIC50 (Streptococcus pyogenes) was over 4 µg/mL. The MIC90 (Streptococcus pyogenes) was over 4 µg/mL, the MIC (Streptococcus pyogenes; read-out: MIC) was over 4 µg/mL and the MIC [11] was over 4 µg/mL. The MIC50 [11] was over 4 µg/mL, the MIC90 [11] was over 4 µg/mL and the MIC50 (Proteus mirabilis [12]) was 4 µg/mL (≈ 10.7 µM). For the same molecule, the MIC90 (Proteus mirabilis [12]) was over 4 µg/mL, the MIC (Enterococcus faecalis) was over 4 µg/mL and the MIC50 (Enterococcus faecalis) was over 4 µg/mL. For the same molecule, the MIC90 (Enterococcus faecalis) was over 4 µg/mL, the MIC50 (Klebsiella oxytoca [13]) was over 4 µg/mL and the MIC90 (Klebsiella oxytoca [13]) was over 4 µg/mL. For the same molecule, the MIC50 (Serratia marcescens [14]) was 4 µg/mL (≈ 10.7 µM), the MIC90 (Serratia marcescens [14]) was over 4 µg/mL and the MIC50 [15] was at most 0.008 µg/mL. The MIC90 [15] was 0.03 µg/mL (≈ 0.0799 µM), the MIC (Staphylococcus aureus [16]) was 0.015 µg/mL (≈ 0.04 µM) and the MIC50 (Enterobacter cloacae [17]) was over 4 µg/mL. The MIC90 (Enterobacter cloacae [17]) was over 4 µg/mL.
`CCN1CCN(C(=O)N[C@@H](C(=O)N[C@@H]2C(=O)N3[C@@H]2SC(C)(C)[C@@H]3C(=O)O)c2ccccc2)C(=O)C1=O` [PIPERACILLIN] gave an MIC50 (Klebsiella pneumoniae [18]) of 2 µg/mL, an MIC90 (Klebsiella pneumoniae [18]) of 8 µg/mL and an MIC50 (Acinetobacter baumannii [19]) of 4 µg/mL. It also gave an MIC90 (Acinetobacter baumannii [19]) of over 512 µg/mL, an Activity (Klebsiella oxytoca [20]) of 1% and an Activity (Pseudomonas aeruginosa [21]) of 0%. It also gave an Activity (Klebsiella oxytoca [22]) of 9%, an Activity (Enterobacter cloacae [23]) of 8.4% and an MIC (Moraxella catarrhalis [24]) of at most 1 µg/mL. For the same molecule, the MIC50 (Moraxella catarrhalis [24]) was at most 1 µg/mL, the MIC90 (Moraxella catarrhalis [24]) was at most 1 µg/mL and the Activity (Escherichia coli [25]) was 1%. It also gave an MIC50 [26] of over 512 µg/mL, an MIC90 [26] of over 512 µg/mL and an Activity (Escherichia coli [27]) of 1.4%. The Activity (Klebsiella pneumoniae [28]) was 1.3%, the Activity (Pseudomonas aeruginosa [29]) was 7.3% and the Activity (Proteus mirabilis [30]) was 0%. For the same molecule, the Activity (Escherichia coli [31]) was 97.6%, the MIC50 (Proteus mirabilis [32]) was 2 µg/mL and the MIC90 (Proteus mirabilis [32]) was 64 µg/mL. It also gave an Activity (Enterobacter cloacae [33]) of 82.6%, an MIC50 (Enterobacter cloacae [34]) of 2 µg/mL and an MIC90 (Enterobacter cloacae [34]) of 64 µg/mL. The MIC50 (Klebsiella oxytoca [35]) was 2 µg/mL, the MIC90 (Klebsiella oxytoca [35]) was 16 µg/mL and the Activity (Serratia marcescens [36]) was 0.9%. The Activity (Acinetobacter baumannii [37]) was 12%, the Activity (Klebsiella oxytoca [38]) was 90% and the MIC50 (Pseudomonas aeruginosa [39]) was 4 µg/mL. The MIC90 (Pseudomonas aeruginosa [39]) was 64 µg/mL, the Activity (Klebsiella pneumoniae [40]) was 2% and the Activity (Serratia marcescens [41]) was 94.4%. For the same molecule, the MIC50 (Serratia marcescens [42]) was 2 µg/mL, the MIC90 (Serratia marcescens [42]) was 8 µg/mL and the MIC50 (Escherichia coli [43]) was 2 µg/mL. It also gave an MIC90 (Escherichia coli [43]) of 4 µg/mL, an Activity (Acinetobacter baumannii [44]) of 76% and an Activity (Enterobacter cloacae [45]) of 9%. It also gave an Activity (Pseudomonas aeruginosa [46]) of 92.7%, an Activity (Klebsiella pneumoniae [47]) of 96.7% and an Activity (Serratia marcescens [48]) of 4.7%. The Activity (Proteus mirabilis [49]) was 100%.
